Key:
Details in all cases: in vivo
Rattus norvegicus [1] = experiment: Mean Chlorine excretion in rats when compound administered at 10 mg/kg po and vehicle dosed at 33.59 umol/kg; format: ADME, organism-based; design: dose 10 mg/kg, route oral
In short: (§1)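 Male Sprague-Dawley rats (HC/CFY, 175-200 g), no food or water for 18 h before and during the test. Single gavage dose (2.5-160 mg/kg; vehicle 1% carboxymethyl cellulose/0.1% Tween 80, 0.5 mL/100 g bw), then distilled water 2.5 mL/100 g bw po. Individual metabolic cages, 6 h urine. K+ by flame photometry, Cl- colorimetric, as mequiv/6 h/kg bw; unpaired Student t-test vs control.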

Rattus norvegicus [2] = experiment: Mean Chlorine excretion in rats when compound administered at 5 mg/kg po and vehicle dosed at 16.79 umol/kg; format: ADME, organism-based; design: dose 5 mg/kg, route oral; in short: as §1
Rattus norvegicus [3] = experiment: Mean Chlorine excretion in rats when compound administered at 0 mg/kg po and vehicle dosed at 0 umol/kg; format: ADME, organism-based; design: dose 0 mg/kg, route oral
Rattus norvegicus [4] = experiment: Mean Chlorine excretion in rats when compound administered at 80 mg/kg po and vehicle dosed at 268.71 umol/kg; format: ADME, organism-based; design: dose 80 mg/kg, route oral; in short: as §1
Rattus norvegicus [5] = experiment: Mean potassium excretion in rats when compound administered at 20 mg/kg po and vehicle dosed at 67.18 umol/kg; format: ADME, organism-based; design: dose 20 mg/kg, route oral; in short: as §1
Rattus norvegicus [6] = experiment: Mean potassium excretion in rats when compound administered at 40 mg/kg po and vehicle dosed at 134.35 umol/kg; format: ADME, organism-based; design: dose 40 mg/kg, route oral; in short: as §1
Rattus norvegicus [7] = experiment: Mean potassium excretion in rats when compound administered at 5 mg/kg po and vehicle dosed at 16.79 umol/kg; format: ADME, organism-based; design: dose 5 mg/kg, route oral
In short: (§2)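 Male Sprague-Dawley rats (HC/CFY, 175-200 g) fasted and water-deprived 18 h before and during the test. Dosed by gavage at 2.5-160 mg/kg in 1% carboxymethyl cellulose/0.1% Tween 80, 0.5 mL/100 g bw. Immediately hydrated with water (2.5 mL/100 g bw, po). Urine collected 6 h in metabolic cages; Na+ and K+ by flame photometry; mean mequiv/6 h/kg bw; nonpaired Student t-test.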

Rattus norvegicus [8] = experiment: Mean potassium excretion in rats when compound administered at 80 mg/kg po and vehicle dosed at 268.71 umol/kg; format: ADME, organism-based; design: dose 80 mg/kg, route oral; in short: as §2
Rattus norvegicus [9] = experiment: Urinary sodium 2 hr after the compound was administered 10 mg/kg po in rat; format: ADME, organism-based, Urine; design: dose 10 mg/kg, route oral
In short: (§3)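 Onset and duration study in fasted, water-loaded male Sprague-Dawley rats housed two per metabolic cage, six pairs per group. Single oral dose given, then water 2.5 mL/100 g po. Urine volume and sodium (flame photometry) measured over 0-1, 1-2, 2-3, 3-4 and 4-6 h intervals. Mean values compared with vehicle by Student t-test.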

Rattus norvegicus [10] = experiment: Urinary sodium 3h after the compound was administered 10 mg/kg po in rat; format: ADME, organism-based, Urine; design: dose 10 mg/kg, route oral; in short: as §3
Rattus norvegicus [11] = experiment: Urinary sodium 4 hr after the compound was administered 10 mg/kg po in rat; format: ADME, organism-based, Urine; design: dose 10 mg/kg, route oral; in short: as §3
Rattus norvegicus [12] = experiment: Urinary sodium 6 hr after the compound was administered 10 mg/kg po in rat; format: ADME, organism-based, Urine; design: dose 10 mg/kg, route oral; in short: as §3
Rattus norvegicus [13] = experiment: Mean potassium excretion in rats when compound administered at 0 mg/kg po and vehicle dosed at 0 umol/kg; format: ADME, organism-based; design: dose 0 mg/kg, route oral; in short: as §1
Rattus norvegicus [14] = experiment: Mean potassium excretion in rats when compound administered at 10 mg/kg po and vehicle dosed at 33.59 umol/kg; format: ADME, organism-based; design: dose 10 mg/kg, route oral; in short: as §1
Rattus norvegicus [15] = experiment: Mean sodium excretion in rats when compound administered at 0 mg/kg po and vehicle dosed at 0 umol/kg; format: ADME, organism-based; design: dose 0 mg/kg, route oral; in short: as §2
Rattus norvegicus [16] = experiment: Mean sodium excretion in rats when compound administered at 10 mg/kg po and vehicle dosed at 33.59 umol/kg; format: ADME, organism-based; design: dose 10 mg/kg, route oral; in short: as §2
Rattus norvegicus [17] = experiment: Mean sodium excretion in rats when compound administered at 2.5 mg/kg po and vehicle dosed at 8.4 umol/kg; format: ADME, organism-based; design: dose 2.5 mg/kg, route oral; in short: as §2
Rattus norvegicus [18] = experiment: Mean sodium excretion in rats when compound administered at 20 mg/kg po and vehicle dosed at 67.18 umol/kg; format: ADME, organism-based; design: dose 20 mg/kg, route oral; in short: as §2
Rattus norvegicus [19] = experiment: Mean sodium excretion in rats when compound administered at 40 mg/kg po and vehicle dosed at 134.35 umol/kg; format: ADME, organism-based; design: dose 40 mg/kg, route oral; in short: as §2
Rattus norvegicus [20] = experiment: Mean sodium excretion in rats when compound administered at 5 mg/kg po and vehicle dosed at 16.79 umol/kg; format: ADME, organism-based; design: dose 5 mg/kg, route oral; in short: as §2
Rattus norvegicus [21] = experiment: Mean sodium excretion in rats when compound administered at 80 mg/kg po and vehicle dosed at 268.71 umol/kg; format: ADME, organism-based; design: dose 80 mg/kg, route oral; in short: as §2

With `NS(=O)(=O)c1cc2c(cc1Cl)NCNS2(=O)=O` [HYDROCHLOROTHIAZIDE] the Cl- (Rattus norvegicus [1]) was 4.44 m equiv 6hr-1 kg-1 (body weight)-1, the Cl- (Rattus norvegicus [2]) was 4.88 m equiv 6hr-1 kg-1 (body weight)-1 and the Cl- (Rattus norvegicus [3]) was 0.78 m equiv 6hr-1 kg-1 (body weight)-1. For the same compound, the Cl- (Rattus norvegicus [4]) was 4.88 m equiv 6hr-1 kg-1 (body weight)-1, the K (Rattus norvegicus [5]) was 1.43 m equiv 6hr-1 kg-1 (body weight)-1 and the K (Rattus norvegicus [6]) was 1.64 m equiv 6hr-1 kg-1 (body weight)-1. The K (Rattus norvegicus [7]) was 1.23 m equiv 6hr-1 kg-1 (body weight)-1, the K (Rattus norvegicus [8]) was 1.57 m equiv 6hr-1 kg-1 (body weight)-1 and the “Urinary Na+” value (Rattus norvegicus [9]) was 0.39 m equiv. For the same compound, the “Urinary Na+” value (Rattus norvegicus [10]) was 0.17 m equiv, the “Urinary Na+” value (Rattus norvegicus [11]) was 0.16 m equiv and the “Urinary Na+” value (Rattus norvegicus [12]) was 0.24 m equiv. For the same compound, the K (Rattus norvegicus [13]) was 0.53 m equiv 6hr-1 kg-1 (body weight)-1, the K (Rattus norvegicus [14]) was 1.14 m equiv 6hr-1 kg-1 (body weight)-1 and the Na (Rattus norvegicus [15]) was 0.32 m equiv 6hr-1 kg-1 (body weight)-1. The Na (Rattus norvegicus [16]) was 2.86 m equiv 6hr-1 kg-1 (body weight)-1, the Na (Rattus norvegicus [17]) was 2.14 m equiv 6hr-1 kg-1 (body weight)-1 and the Na (Rattus norvegicus [18]) was 3.05 m equiv 6hr-1 kg-1 (body weight)-1. For the same compound, the Na (Rattus norvegicus [19]) was 2.78 m equiv 6hr-1 kg-1 (body weight)-1, the Na (Rattus norvegicus [20]) was 3.03 m equiv 6hr-1 kg-1 (body weight)-1 and the Na (Rattus norvegicus [21]) was 3.19 m equiv 6hr-1 kg-1 (body weight)-1.

— ChEMBL document CHEMBL1125330, “N-substituted pyrazino[2,3-c][1,2,6]thiadiazine 2,2-dioxides. A new class of diuretics” (J Med Chem, 1992)
